According to ChEMBL document CHEMBL3244257, “Effects of deuteration on locomotor activity of amphetamine” (J Med Chem, 1978):

How the values were obtained:
[1] = tested on: Mus musculus; assay: Induction of spontaneous locomotor activity in Swiss-Webster albino mouse assessed as time required to show activity at 10.6 mg/kg, ip measured every 10 mins in first hour followed by every hour for 5 hrs; type: functional; details: route intraperitoneal
In short: (§1)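 Mice weighing 22–24 g, acclimated at least 2 weeks, fed and watered freely until testing, and split into groups of five, each mouse used once. Sulfate salts in normal saline given ip at 0.2 mL/10 g. Controls received saline. Activity was counted as photocell beam interruptions in six-beam circular cages. Tests ran between 11:00 a.m. and 5:00 p.m.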

[2] = Potency ratio of compound LD50 to protioamphetamine LD50 for ip dosed Swiss-Webster mouse; type: ADME, organism-based; details: in vivo
[3] = Acute toxicity in ip dosed Swiss-Webster mouse measured for 24 hrs; type: organism-based; details: in vivo
In short: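 Groups of mice given three intraperitoneal doses (313, 353 and 394 μM/kg), 14–22 mice per dose, observed for 24 h. LD50 in mg/kg derived from regression dose-response curves by the Litchfield and Wilcoxon method.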

[4] = tested on: Mus musculus; assay: Induction of spontaneous locomotor activity in Swiss-Webster albino mouse assessed as time required to show activity at 27.2 umol/kg, ip measured every 10 mins in first hour followed by every hour for 5 hrs; type: functional; in short: as §1
[5] = tested on: Mus musculus; assay: Induction of spontaneous locomotor activity in Swiss-Webster albino mouse assessed as total activity AUC at 10.6 mg/kg, ip; type: functional, organism-based; design: dose 10.6 mg/kg; details: tested as the 2H-labelled form; in short: as §1
[6] = tested on: Mus musculus; assay: Induction of spontaneous locomotor activity in Swiss-Webster albino mouse assessed as total activity AUC at 27.2 umol/kg, ip; type: functional, organism-based; details: tested as the 2H-labelled form; in short: as §1
[7] = tested on: Mus musculus; assay: Induction of spontaneous locomotor activity in Swiss-Webster albino mouse assessed as time required to show activity at 10 mg/kg, ip measured every 10 mins in first hour followed by every hour for 5 hrs; type: functional; details: route intraperitoneal; in short: as §1
[8] = tested on: Mus musculus; assay: Induction of spontaneous locomotor activity in Swiss-Webster albino mouse assessed as total activity AUC at 10 mg/kg, ip; type: functional, organism-based; design: dose 10 mg/kg; in short: as §1

| SMILES | LD50 at 24 h [3] | Time [4] | AUC [6] | further results |
| --- | --- | --- | --- | --- |
| O=S(=O)(O)O.[2H]c1c([2H])c([2H])c(C([2H])([2H])C([2H])(N)C([2H])([2H])[2H])c([2H])c1[2H] (racemic) | 149 mg/kg |  |  | Time [1]: 120 min; selectivity ratio [2]: 1.2 |
| O=S(=O)(O)O.[2H]c1c([2H])c([2H])c(C([2H])([2H])C(C)N)c([2H])c1[2H] (racemic) | 140 mg/kg | 80 min |  | selectivity ratio [2]: 1.13 |
| O=S(=O)(O)O.[2H]C([2H])([2H])C([2H])(N)C([2H])([2H])c1ccccc1 (racemic) | 143 mg/kg | 100 min |  | selectivity ratio [2]: 1.16 |
| O=S(=O)(O)O.[2H]C(C)(N)Cc1ccccc1 (racemic) |  | 100 min |  |  |
| O=S(=O)(O)O.[2H]C(c1ccccc1)C(C)N (racemic) |  | 75 min |  |  |
| O=S(=O)(O)O.[2H]C(C)(N)C([2H])([2H])c1ccccc1 (racemic) |  | 105 min |  |  |
| CC(N)Cc1ccccc1 (racemic) |  |  |  | AUC [5]: 350 cm2 |
| CC(N)Cc1ccccc1 (racemic; 2) |  |  | 349 cm2 |  |
| CC(N)Cc1ccccc1 (racemic; 3) |  |  | 367 cm2 |  |
| CC(N)Cc1ccccc1 (racemic; 4) |  |  | 370 cm2 |  |
| CC(N)Cc1ccccc1 (racemic; 5) |  |  | 355 cm2 |  |
| CC(N)Cc1ccccc1 (racemic; 6) |  |  | 374 cm2 |  |
| C[C@H](N)Cc1ccccc1.C[C@H](N)Cc1ccccc1.O=S(=O)(O)O [DEXTROAMPHETAMINE SULFATE] | 123 mg/kg |  |  | Time [7]: 70 min; AUC [8]: 350 cm2 |
